# Bioassay records from PubChem.
# An excerpt weighted towards active compounds, which were near 2.3% of everything screened.
# LMPTP inh: LMPTP phosphatase inhibitors, primary screen, biochemical, fluorescence intensity, uHTS | 0.22% of 360,000 active | inhibition, % at 20 µM | AID 651560, 2012 | Low molecular weight phosphotyrosine protein phosphatase (Homo sapiens), P24666 | recombinant LMPTP-A, OMFP fluorogenic substrate;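 active = compounds that cut the enzyme signal by at least half of the control window in the single-dose screen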;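 note: plate controls were DMSO wells with enzyme plus substrate for no effect and substrate without enzyme for full effect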
#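 Test system: LMPTP-A phosphatase enzyme. Amount: LMPTP-A at 0.625 nM final in the reaction. Reagent: OMFP substrate, 400 µM final. Times: 50 min at room temperature. Signal: endpoint fluorescence intensity from OMFP dephosphorylation. Read-out basis: % inhibition. Benchmarks: no-enzyme and uninhibited controls.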
# Scp1 inh: Scp-1 phosphatase inhibitors, primary screen, biochemical, colorimetric, uHTS; Carboxy-terminal domain RNA polymerase II polypeptide A small phosphatase 1 (Homo …; Recombinant Scp1, phosphopeptide, malachite green phosphate absorbance; inhibition, % at 20 µM; 0.88% of 340,000 active; AID 493091, 2011;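 active = inhibition above about 50% at 20 µM, limit read from the data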;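 note: plate controls were DMSO wells with enzyme for no effect and wells lacking enzyme for full effect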
#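 Material – SCP-1 phosphatase catalytic domain, residues 76-261 · Buffer or medium – Acidic Tris acetate buffer with magnesium and detergent · Also added – Phospho 17-mer peptide substrate · Compound – single 20 µM dose, 1% DMSO · Times – 45 min room-temperature reaction, 5 min colour, 30 min stabiliser · Technique – Phosphate-binding colour reagent, absorbance read at 630 nm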
# DNMT1 block: human DNMT1 methyltransferase inhibitors, primary screen, biochemical, molecular beacon, fluorescence, HinP1I cleavage, uHTS | DNA (cytosine-5)-methyltransferase 1 (Homo sapiens), P26358 | inhibition (reported as % activation of signal), % at 10 µM | 0.83% of 360,000 active; in the data active = inhibition above about 50%
# Rpn11 block: Rpn11 (PSMD14) deubiquitinase inhibitors, primary screen, biochemical, fluorescence polarization, uHTS; 26S proteasome non-ATPase regulatory subunit 14 (Homo sapiens), O00487; human 26S proteasome, Ub4-pepOG fluorescence polarization; 20S core pre-blocked with epoxomicin; inhibition, % at 20 µM; 0.59% of 360,000 active; AID 588493, 2011;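 active = inhibition at 20 µM, scaled to each plate's controls, above about 33%, limit read from the data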
# SUMO1 PPI mod: modulators of SUMO1 protein-protein interactions, primary screen, biochemical, uHTS; Small ubiquitin-related modifier 1 (Homo sapiens), P63165; 0.33% of 360,000 active; SUMO1 binding to a labelled peptide, TR-FRET, 1 h; inhibition, % at 20 µM; in the data active = inhibition above about 37%
# STEP block: STEP phosphatase inhibitors, primary screen, biochemical, fluorescence intensity, uHTS; Tyrosine-protein phosphatase non-receptor type 5 (Homo sapiens), P54829; recombinant STEP, OMFP fluorogenic substrate; inhibition, % at 20 µM; 0.25% of 360,000 active;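 active = inhibition at 20 µM, scaled per plate between control wells, above about 37%, limit read from the data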;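 note: 0% = DMSO with enzyme and substrate and 100% = substrate only without enzyme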
# Target sequence (P54829 whole entry, looked up): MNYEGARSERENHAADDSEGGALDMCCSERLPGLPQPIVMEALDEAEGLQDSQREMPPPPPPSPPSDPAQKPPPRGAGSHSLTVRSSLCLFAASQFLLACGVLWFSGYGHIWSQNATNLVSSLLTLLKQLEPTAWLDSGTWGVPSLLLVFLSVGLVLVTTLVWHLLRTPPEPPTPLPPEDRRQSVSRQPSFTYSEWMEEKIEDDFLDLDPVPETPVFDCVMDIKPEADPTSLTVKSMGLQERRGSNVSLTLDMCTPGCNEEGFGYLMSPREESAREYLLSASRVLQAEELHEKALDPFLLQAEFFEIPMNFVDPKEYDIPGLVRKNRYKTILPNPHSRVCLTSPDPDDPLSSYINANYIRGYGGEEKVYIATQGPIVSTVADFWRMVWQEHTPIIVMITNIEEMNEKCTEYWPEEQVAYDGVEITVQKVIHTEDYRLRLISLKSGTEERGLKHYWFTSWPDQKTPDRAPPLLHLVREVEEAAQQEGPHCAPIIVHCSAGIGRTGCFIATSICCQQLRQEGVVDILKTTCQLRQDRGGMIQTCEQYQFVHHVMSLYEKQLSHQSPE
#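 Material: STEP (striatal-enriched tyrosine phosphatase) enzyme, cell-free; Compound dosing: 20 µM single dose in 1% DMSO; Technique: fluorescence read at 480 nm ex / 540 nm em; Times: reaction 20 min, ambient temperature; Medium: 50 mM Bis-Tris pH 6.0 with 2.5 mM DTT and 0.005% Tween 20; Also added: OMFP at 25 µM.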
# * marks the source's active call; other numbers are inactive results; . = no result shown; ! = not confirmed by another sample.
SMILES,LMPTP inh,Scp1 inh,DNMT1 block,Rpn11 block,SUMO1 PPI mod,STEP block
CCOc1ccc(-c2nc(CCl)cs2)cc1OC,0,-13,3,-3,-3,-6
O=C(CSC1=NS(=O)(=O)c2cc(F)ccc2N1)NCc1ccccc1Cl,0,-7,2,-3,3,1
CN1CCN(c2ccc(-c3cccc(NC(=O)COc4ccc(Cl)cc4Cl)c3)nn2)CC1,-2,.,5,-6,-52,4
COC(=O)c1ccc(=O)c2nc3/c(=C/O)c(O)cc(=O)c3[nH]c12,81*,58*,108*,27,5,100*
CCOc1ccc(N2C(=O)CS/C2=C(\C(Cl)=C(Cl)Cl)[N+](=O)[O-])cc1,0,-11,-12,71*,-3,-2
CCc1nnc(NC(=O)CSc2sc3c(O)cc(=O)[nH]c3c2C#N)s1,32,95*,83*,61*,40*,33
N#C/C(=C\c1cn(CCOc2ccccc2)c2ccccc12)C(=O)NCc1cccs1,4,-14,8,25,-6,1
Cn1c(C(=O)OC(C(=O)NCC2CCCO2)c2cccnc2)cc2sccc21 (configuration not stated),2,57*,2,2,-6,0
O=C1NC[C@@H](CCCCN2C[C@H](Cc3ccc(O)cc3)N(CCc3ccc(O)cc3)C(=O)C2=O)N(CCc2ccc(O)cc2)C1=O,33,.,.,.,44*,.
O=C(O)c1ccc(-c2ccc(/C=c3/sc4nc5ccccc5n4c3=O)o2)cc1Cl,14,98*,106*,.,39*,90*
COc1ccccc1C(=O)Nc1ccc2c(c1)nc1n2CCN(C2CCCCC2)C1,21,-3,60*,20,3,2
CS(=O)(=O)N1CCC(Oc2ccccc2C(=O)NC(C2CC2)C2CC2)CC1,-2,0,5,-3,40*,-2
CC(C)NC(=O)c1sc(=S)n2c1[nH]c(=O)c1ccc(C(=O)NCCc3ccc(Cl)cc3)cc12,34,-7,-24,22,27,40*
COc1ccc(S(=O)(=O)N2CCOCC2)cc1NC(=O)COc1ccc2c(C)cc(=O)oc2c1,1,-3,-1,-6,3,0
N[C@@H](Cc1cc(I)c(Oc2ccc(O)c(I)c2)c(I)c1)C(=O)O,32,27,77*!,59*!,40*!,-3
O=C(N/N=C/c1ccc(F)cc1)c1ccc(Br)cc1,0,30,1,4,-1,-3
CCOc1ccc2nc3cc(N=Nc4ccc(N)nc4N)ccc3c(N)c2c1,72*,0,-135,-32,116*,66*
COC1=CC(=Cc2c(N)n3nc(CC(=O)N4CCCCC4)sc3nc2=O)C=C(OC)C1=O,2,-2,6,.,-25,0
C=CCN1C=C(C(C)=O)C(=O)CC1,-2,-8,5,0,3,3
CCN(CC)CCCNC(=O)CSc1nc(C)cc(C)n1,4,5,-1,2,-7,-1
COc1ccc(C(=O)Nc2cc(S(=O)(=O)N3CCCCC3)ccc2C)cc1,-2,.,-15,6,1,-1
Cn1c2ccccc2c(=O)c2ccc(C#CC3(O)CCCCC3)cc21,4,8,8,2,-27,-1
Cc1ccccc1-c1cnc(C(O)c2cc(Cl)cc(Cl)c2)[nH]1 (configuration not stated),1,.,3,-1,3,2
COCC(=O)OC1CCn2c1nc1c2C(=O)C(C)=C(NC(C)=O)C1=O (configuration not stated),5,4,88*,-2,19,2
O=C(N=Nc1c(O)[nH]c2ccccc12)c1cc(-c2cccs2)[nH]n1,39,7,11,-4,60*,13
SMILES,LMPTP inh,Scp1 inh,DNMT1 block,Rpn11 block,SUMO1 PPI mod,STEP block
COC(=O)c1ccccc1NC(=O)CSc1nnc(-c2cccnc2)n1N,-2,-2,1,-3,-1,0
CC(C)=CCC/C(C)=C/CNC(=O)CC1C[C@H](C(=O)N(C(C)C)C(C)C)[C@@]2(C)c3[nH]c4ccccc4c3CCN2C1=O (some centres not stated),6,-8,-14,-1,0,0
Nc1c(/C=C2/C=CC(=O)C(O)=C2)c(=O)nc2sc(CC(=O)N3CCCC3)nn12,4,88*,21,30,-8,5
O=C(N/N=C/c1ccncc1)c1cccc(N/N=C/c2ccncc2)c1,10,-5,-1,1,-10,4
CC(C)Oc1ccc(-c2nc(NCC3CCCO3)c3ccccc3n2)cc1 (configuration not stated),51*,-4,7,4,4,0
Cc1nc2cc(NC(=O)c3ccc(Br)s3)ccc2s1,3,7,-4,2,-1,41*
CCOC(=O)C1CCN(C(=O)CSc2ccccc2Cl)CC1,-1,-11,2,6,-1,-1
Cc1ccc(S(=O)(=O)NCc2ccc(C(=O)NCCc3ccc(S(N)(=O)=O)cc3)cc2)cc1,1,3,1,3,2,-1
O=C(N/C=C/c1ccco1)NCc1ccccc1,4,41,61*,6,5,6
O=C(Nc1ccccc1C(=O)O)c1ccc2c(c1)C(=O)N(c1cccc([N+](=O)[O-])c1)C2=O,16,1,2,9,-6,20
COc1ccc(CCC(=O)Nc2c(-c3ccc(N(C)C)cc3)[nH][nH]c2=O)cc1,13,.,58*,25,47*,8
CC(=O)COC(=O)C1CCN(S(=O)(=O)c2cc([N+](=O)[O-])ccc2Cl)CC1,3,45,56*,-11,-13,10
CCOC(=O)C1(CCCc2ccccc2)CCN(C(=O)c2cc(C)nn2CC)CC1,0,-5,-4,-3,43*,-1
CCCCC(=O)Nc1ccc(NC(=O)C2CC2)nc1,-1,-4,5,-7,57*,-2
O=C(NCc1ccc(F)cc1)c1ccc(S(=O)(=O)N2CCCC2)cc1,-3,.,-1,3,-1,2
CCN(C(=O)COC(=O)/C=C/c1ccc(F)cc1)C1CCCCC1,2,-1,-5,-4,-7,-1
Cc1ccc(C)n1Cc1ccc(C(=O)O)cc1,21,114*,106*,29,23,93*
